The values that follow come from ChEMBL document CHEMBL1143386, “Prodrugs of perzinfotel with improved oral bioavailability” (J Med Chem, 2009).

Data set [1] in a line: Chemical stability in simulated gastric fluid after 4 hrs. The conditions noted are these: read-out: Stability. The format is physicochemical. In outline:
(§1)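 Compound at 0.01 mg/mL final in a 9:1 mix of aqueous buffer (pH 1.0, 4.5, 6.6 or 7.4) or simulated gastric fluid with acetonitrile, held at 37 °C in the autosampler. Injected every 4 h over 24 h onto C8 HPLC. Percent remaining from peak area at 304 nm, corrected by internal standard; products confirmed by LC/MS (-ESI).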

Data set [2] can be described thus: Chemical stability at pH 1 after 4 hrs. It counts as physicochemical. Conditions: buffer, read-out: Stability. In outline: as §1
A short description of data set [3]: Chemical stability at pH 6.6 after 4 hrs. It counts as physicochemical. The conditions noted are these: buffer, read-out: Stability. Put shortly: as §1
The nature of data set [4]: Chemical stability at pH 7.4 after 4 hrs. It counts as physicochemical. Conditions: buffer, read-out: Stability. In outline: as §1
Data set [5] in a line: Chemical stability at pH 4.5 after 4 hrs. The conditions noted are these: buffer, read-out: Stability. The format is physicochemical. In outline: as §1
The nature of data set [6]: Half life in pH 8.5 buffer assessed as formation of perzinfotel. It counts as physicochemical. Put shortly: (§2)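 Compound at a final 0.01 mg/mL in 9:1 pH 8.5 buffer or simulated intestinal fluid:acetonitrile, 37 °C. HPLC injections every 4 h over 24 h, with peak area at 304 nm corrected by internal standard and identities confirmed by LC/MS. Conversion kinetics fitted to a two-step first-order model to give rate constants, half-lives and Tmax of the hemiester.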

Data set [7] in a line: Tmax in pH 8.5 buffer assessed as formation of benzoic acid [2-(8,9-dioxo-2,6-diaza-bicyclo[5.2.0]non-1(7)-en-2-yl)-ethyl]-hydroxy-phosphinoyloxymethyl ester. The format is physicochemical. Put shortly:
as §2

The nature of data set [8]: Half life in simulated intestinal fluid assessed as formation of perzinfotel. The format is physicochemical. Conditions: simulated gi fluid. Put shortly:
as §2

The species named for data set [9] is Rattus norvegicus. Put plainly: Half life in Sprague-Dawley rat plasma assessed as formation of perzinfotel. The format is ADME. Put shortly: (§3)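 Dissolved at 0.05 mg/mL in rat plasma and incubated at 37 °C for 0–24 h. Samples quenched with acetonitrile and centrifuged; supernatant diluted and run on HPLC. Parent and conversion products quantified by peak area at 304 nm, corrected by internal standard, and confirmed by LC/MS. Kinetics fitted to a two-step first-order model.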

Data set [10] is described as follows: Tmax in simulated intestinal fluid assessed as formation of benzoic acid [2-(8,9-dioxo-2,6-diaza-bicyclo[5.2.0]non-1(7)-en-2-yl)-ethyl]-hydroxy-phosphinoyloxymethyl ester. It counts as physicochemical. Conditions: simulated gi fluid. In outline:
as §2

For data set [11], the species on record is Rattus norvegicus. Briefly: Tmax in Sprague-Dawley rat plasma assessed as formation of benzoic acid [2-(8,9-dioxo-2,6-diaza-bicyclo[5.2.0]non-1(7)-en-2-yl)-ethyl]-hydroxy-phosphinoyloxymethyl ester. The format is ADME. Conditions: in vitro. In outline: as §3
The target in data set [12] is Glutamate NMDA receptor. Put plainly: Displacement of [3H]CGP-39653 from rat brain NMDA receptor. In outline:
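Competitive displacement of [3H]CGP-39653 at the NMDA recognition site, using rat whole-brain membranes.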
Background: Loss of bound radioactivity is the signal in a displacement assay; it reports binding, not function.

Data set [13] can be described thus: AUC (0 to last) in Sprague-Dawley rat at 30 mg/kg, po. Conditions: plasma.
The nature of data set [14]: AUC (0 to 4 hrs) in Sprague-Dawley rat at 30 mg/kg, po. The format is ADME, organism-based. Set-up: time < 4 hr, dose 30 mg/kg, route oral. The conditions noted are these: plasma. In outline: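 Male Sprague-Dawley rats given a single oral gavage dose, suspended in 2% Tween-80/0.5% methylcellulose in sterile water at 1 mL/kg. Plasma sampled at 0, 0.25, 0.5, 1, 2, 4 and 6 h; n = 2 at 0, 2, 4, 6 h and n = 3 at 0.25, 0.5, 1 h. Samples were stabilized with acetic acid/KF, acidified, extracted into n-butanol and quantified by LC/MS.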

Data set [15] concerns the target T1, Glycine receptor subunit alpha-1 (Rattus norvegicus) (UniProt P07727).
T1 sequence (whole entry): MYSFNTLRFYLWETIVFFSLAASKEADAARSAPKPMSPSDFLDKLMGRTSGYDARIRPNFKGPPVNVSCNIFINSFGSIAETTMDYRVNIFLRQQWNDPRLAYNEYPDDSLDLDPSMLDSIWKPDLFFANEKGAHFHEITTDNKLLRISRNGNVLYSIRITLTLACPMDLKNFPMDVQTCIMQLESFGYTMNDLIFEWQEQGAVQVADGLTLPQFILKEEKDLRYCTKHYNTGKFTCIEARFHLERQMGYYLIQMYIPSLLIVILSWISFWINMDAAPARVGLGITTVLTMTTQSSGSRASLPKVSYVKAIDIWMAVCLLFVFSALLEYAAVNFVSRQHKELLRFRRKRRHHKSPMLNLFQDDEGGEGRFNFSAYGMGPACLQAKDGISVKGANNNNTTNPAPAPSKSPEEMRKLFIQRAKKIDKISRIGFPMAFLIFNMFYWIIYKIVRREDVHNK
Put plainly: Displacement of [3H]glycine from rat brain strychnine sensitive glycine receptor at 100 uM. Put shortly: (§4)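 Inhibition of radioligand binding at 100 µM. [3H]glycine with rat whole-brain membranes, [3H]kainate with rat frontal cortex membranes, and [3H]AMPA with rat forebrain membranes.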

Data set [16] is described as follows: Half life in Sprague-Dawley rat at 30 mg/kg, po. The format is ADME, organism-based. More on the design: dose 30 mg/kg, route oral. The conditions noted are these: in vivo. Put shortly: (§5)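 Male Sprague-Dawley rats fasted about 16 h, then dosed by oral gavage at 30 mg/kg as a suspension in 2% Tween-80/0.5% methylcellulose in water. Plasma sampled at 0–6 h (n = 2–3 per time point) and stabilized with acetic acid and KF. Samples acidified, extracted into n-butanol, and analysed by LC-MS.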

Data set [17] is described as follows: Tmax in Sprague-Dawley rat at 30 mg/kg, po. The format is ADME, organism-based. Set-up: dose 30 mg/kg, route oral. The conditions noted are these: in vivo. Put shortly: as §5
The subject of data set [18] is Plasma. Put plainly: Biodistribution in Sprague-Dawley rat plasma at 10 mg/kg, po after 0.167 hrs. Conditions: in vivo.
The species entered for data set [19] is Rattus norvegicus. Put plainly: Displacement of [3H]kainic acid from kainate receptor in rat frontal cortex at 100 uM. It counts as tissue-based. In outline:
as §4

The subject of data set [20] is Plasma. Put plainly: Biodistribution in Sprague-Dawley rat plasma at 30 mg/kg, po after 0.5 hrs. The format is ADME, organism-based. The conditions noted are these: in vivo. Set-up: dose 30 mg/kg, route oral. Put shortly:
(§6)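 Male Sprague-Dawley rats given [14C]-labelled compound by oral gavage (parent at 30 mg/kg, prodrug at 10 mg/kg). Blood, plasma and brain taken at 0.167, 0.5, 1, 4, 8 and 24 h (n = 3 rats/time point). Total radioactivity measured in each matrix. Metabolite profiles from HPLC with in-line radioactivity detection.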

Data set [21] deals with Brain. Put plainly: Biodistribution in Sprague-Dawley rat brain at 30 mg/kg, po after 0.5 hrs. Conditions: in vivo. It counts as ADME, organism-based. More on the design: dose 30 mg/kg, route oral. In outline:
as §6

In data set [22] the test system is Rattus norvegicus. Briefly: Antinociceptive activity in Sprague-Dawley rat assessed as reversal of PGE2-induced thermal hypersensitivity at 100 mg/kg after 0.5 hrs. The format is functional, organism-based. More on the design: dose 100 mg/kg. Put shortly:
(§7)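 Male Sprague-Dawley rats (200-250 g) fasted ~16 h and dosed orally in 2% Tween-80/0.5% methylcellulose (1 mL/kg) 0.5-48 h before intradermal PGE2 (0.1 mg in 50 µL). Tail-withdrawal latency was read 30 min later in water at 34-58 °C, with a 20 s cutoff. T10 from each rat's temperature-effect curve; within-subjects repeated-measures ANOVA, p < 0.05.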

The species named for data set [23] is Rattus norvegicus. Put plainly: Antinociceptive activity in Sprague-Dawley rat assessed as reversal of PGE2-induced thermal hypersensitivity after 0.5 hrs. It counts as functional. Put shortly: as §7
Data set [24] relates to Brain. Briefly: Biodistribution in Sprague-Dawley rat brain at 30 mg/kg, po after 0.167 hrs. It counts as ADME, organism-based. Set-up: dose 30 mg/kg, route oral. Conditions: in vivo. Put shortly:
as §6

Data set [25] has as its system Blood. Put plainly: Biodistribution in Sprague-Dawley rat blood at 30 mg/kg, po after 0.5 hrs. The conditions noted are these: in vivo. More on the design: dose 30 mg/kg, route oral. The format is ADME, organism-based. In outline: as §6
Data set [26] can be described thus: Cmax in Sprague-Dawley rat at 30 mg/kg, po. It counts as ADME, organism-based. More on the design: dose 30 mg/kg, route oral. Conditions: in vivo. In outline:
as §5

The test system of data set [27] is Blood. Briefly: Biodistribution in Sprague-Dawley rat blood at 10 mg/kg, po after 0.167 hrs. Conditions: in vivo.
The species entered for data set [28] is Rattus norvegicus. Put plainly: Displacement of [3H]AMPA from AMPA receptor in rat forebrain membrane at 100 uM. The format is cell membranes. In outline: as §4

The Tmax is the time from dosing to the highest level. In general, IC50 refers to the concentration needed to halve the response being measured. A higher IC50 goes with weaker potency in that assay. Usually AUC(0-t) stands for the area under the concentration-time curve up to a stated or last time point. The term half-life denotes how long it takes for the measured level to halve. Lower therefore signals fast loss. Broadly, the ED50 is the dose at which the effect has come halfway, by size or by number of responders. One may read the Cmax as the maximum level reached in the sampled fluid or tissue.

Active and inactive are the calls of the source.

In the case of `O=C(OCOP(=O)(CCN1CCCNc2c1c(=O)c2=O)OCOC(=O)C1CCCCC1)C1CCCCC1`, the remaining at 4 h is 91.6% in data set [1]; 89% in [2]; 95% in [3]; 94.4% in [4]; 99.4% in data set [5].

For `O=C(OCOP(=O)(O)CCN1CCCNc2c1c(=O)c2=O)c1ccccc1`, the t1/2 in [6] is > 24 h; in data set [8] it was > 24 h; in data set [9], 0.87 h. The time of peak concentration (Tmax) in data set [7] is 9.14 h; in data set [10], 14.48 h; in data set [11], 0.19 h. Besides, the IC50 in data set [12] came out at 17 µM.

For `O=c1c2c(c1=O)N(CCP(=O)(O)O)CCCN2` [PERZINFOTEL], the AUC(0-last) in data set [13] came out at 0.342 µg·h/mL. Moreover, in data set [14], the AUC(0-t) at 4 h came out at 0.342 µg·h/mL. The Activity in data set [15] came out at 33%; in data set [19] it was 6%; in data set [21], 98%; in data set [28], 17%. For the same compound, the half-life in [16] was 1.3 h. In [17], the Tmax came out at 0.5 h. In addition, the Drug uptake in data set [18] was 88%; in data set [20] it was 98%; in data set [24] it was 88%; in [25], 98%; in [27] it was 88%. Further, the outcome in data set [22] was Active. The ED50 in data set [23] was 35 mg/kg. The same compound came in with a Cmax in data set [26] of 0.218 µg/mL. For the same compound, the IC50 in data set [12] was determined as 0.023 µM.

Consider `CC(C)OC(=O)OCOP(=O)(CCN1CCCNc2c1c(=O)c2=O)OCOC(=O)OC(C)C`, for which the remaining at 4 h in [1] is 100%; in data set [2] it was 100%; in [3] it was 97.7%; in [4], 94.1%; in data set [5] it was 100%.
